# Compound activity from PubChem BioAssay.
# CRFBP-R2 agonist – agonists of human CRF-binding protein/CRF-R2 receptor complex | activation, % at 13.2 µM | HEK293 CRF-R2/CRF-BP, calcium dye fluorescence (FLIPR); percent of saturating CRF peptide response | 0.46% of 350,000 active;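 active means activation of at least 50%, plus an integration ratio under a set limit after plate pattern correction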;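 further: plate controls were neutral control wells without compound for no effect and CRF at EC100 for full effect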
# DDE Tn6 FP inh – DD(E)-Tn6 binding inhibition, primary FP screen | Fibrin DD(E) TRITC-Tn6 fluorescence polarization displacement | inhibition, % at 8.3 µM | 0.21% of 370,000 active;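 active means inhibition above a per-campaign cutoff: mean of compounds within control limits plus 3 SD, cut at about 15% in these data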;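 further: 0% = median of all compound wells on the plate and 100% = blocking peptide control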
# Tn7 DDE FP – inhibitors of Tn7 peptide binding to human fibrin DD(E); P02675; 0.13% of 370,000 active; FP displacement of FITC-Tn7 peptide from fibrin DD(E); 0% = median of compound wells per plate; inhibition, % at 8.3 µM;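 active means inhibition above the mean of compounds falling within the control limits plus 3 SD of them, cut at about 14% in these data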;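 further: 0% = plate median of compound wells and 100% = 10 µM Aha-Tn7 peptide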
#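 Test system: human clot-derived fibrin DD(E) complex / Quantity: 2 µM final DD(E) protein / Incubation: 10 min plus 3 h, room temperature / Measured by: fluorescence polarization / Benchmarks: high control of 10 µM Aha-Tn7 peptide / Replicates: singlicate testing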
# CendR NRP1 mod – NRP-1/CendR interaction modulation. FAM-RPARPAR peptide binding to NRP-1, fluorescence polarization. inhibition, % at 25 µM. 0.85% of 360,000 active. O14786;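 active means inhibition or corrected inhibition above about 18%, plus a signal ratio from 0.5 to 1.5, limit read from the data, passing the limit was not always enough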
# CRFR2-BP antag – CRF-BP/CRF-R2 complex antagonism | HEK293 CRF-R2/CRF-BP, CRF-induced calcium fluorescence | inhibition, % at 11.8 µM | 0.59% of 350,000 active;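 active means inhibition of the ligand-induced calcium signal above about 50% at the single tested concentration, limit read from the data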
# proKLK7 act – activators of human kallikrein-7 zymogen; activation, % at 7 µM; 0.9% of 370,000 active; P49862; AID 652039; purified proKLK7, EDANS-DABCYL substrate fluorescence; 100% is mature enzyme control, 0% vehicle;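 active means activation above the mean of all tested compounds plus 3 SD, computed per campaign excluding outliers beyond control limits, cut at about 13% in these data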
# Target sequence (P49862 whole entry, looked up): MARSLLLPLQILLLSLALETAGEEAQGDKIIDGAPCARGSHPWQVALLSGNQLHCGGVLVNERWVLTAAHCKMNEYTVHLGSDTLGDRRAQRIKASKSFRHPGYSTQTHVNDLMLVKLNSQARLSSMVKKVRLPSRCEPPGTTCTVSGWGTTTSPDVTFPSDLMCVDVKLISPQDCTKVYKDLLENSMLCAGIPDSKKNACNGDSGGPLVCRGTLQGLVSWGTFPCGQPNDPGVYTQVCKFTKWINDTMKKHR
# proKLK7 act conf – proKLK7 activation, confirmation; shares compounds with proKLK7 act; purified proKLK7, EDANS-DABCYL substrate fluorescence; scaled: vehicle 0, mature enzyme 100; activation, % at 7 µM; 68% of 3,200 active;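 active means activation, as change over the incubation, above the mean of all tested compounds plus 3 SD, cut at about 13% in these data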
# EDANS interfere – fluorescence interference counter-screen for KLK7 activators. shares compounds with proKLK7 act. activation, % at 7 µM. EDANS-DABCYL substrate fluorescence interference, no enzyme, 4 h; solvent 0%, active enzyme control 100%. AID 686952. 80% of 3,200 active;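 active means activation above the all-compound mean plus 3 SD, ignoring values outside control-based bounds, cut at about 4.8% in these data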;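 further: value is the 4 h activation minus the activation read at time zero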
# K7 EDANS ctr – optically interferes with EDANS-DABCYL fluorescence, kallikrein-7 activator counter-screen; shares compounds with proKLK7 act; EDANS-DABCYL peptide fluorescence interference, no enzyme; EC50, µM; 20% of 250 active;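 active means compounds that raise the fluorescence signal in this interference counterscreen, with EC50 at or below 10 µM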;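 further: intact quenched peptide substrate alone read at 355 nm excitation and 520 nm emission; signal is fluorescence gain from T0 to T4 after four hours at room temperature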
# Starred values were filed as active, the others as inactive; i = inactive; / = no result given. The list is not random: actives were taken first. Their share in the collection is about 2.9%.
SMILES,CRFBP-R2 agonist,DDE Tn6 FP inh,Tn7 DDE FP,CendR NRP1 mod,CRFR2-BP antag,proKLK7 act,proKLK7 act conf,EDANS interfere,others
COc1cc(C(=O)Nc2cc(-c3cn4cccnc4n3)ccc2C)cc(OC)c1OC,-1.9,2.0,0.0,5.6,8.2,47.3*,-11.8,-19.7,
O=C(COC(=O)c1cc(Br)ccc1O)NNC(=O)c1ccc(Cl)cc1,-0.8,0.2,1.6,-1.5,11.5,17.1*,19.5*,18.8*,
CC1(c2ccccc2)NC(=O)N(NC(=O)COC(=O)c2cc(Br)ccc2O)C1=O (stereo not drawn),2.0,1.5,-4.7,-9.0,-7.9,27.5*,34.4*,38.3*,
CC1(C)Cc2c(sc(NC(=O)c3ccc(S(=O)(=O)N4CCCC4)cc3)c2C#N)C(C)(C)N1,-1.3,-3.3,-3.1,15.0,16.6,38.4*,140.7*,154.1*,
COc1ccc(-c2cncc3nccn23)cc1OC,/,-7.7,0.9,-12.7,/,1.0,/,/,
CNS(=O)(=O)c1ccc2c3c(cccc13)C(=O)N2,-1.2,-1.9,-6.2,0.0,-4.4,48.8*,61.1*,71.5*,
CCOc1ccc(C2C(C(=O)OC)=CN(CCOC)C=C2C(=O)OC)cc1,0.0,6.7,1.6,-0.9,13.0,26.4*,-3.7,-1.9,
O=C(Nc1ccccc1)OCCN1CCCC12CCC(c1ccccc1)CC2 (stereo not drawn),/,-5.1,-2.7,/,/,/,/,/,
O=C(Nc1ccc2nsnc2c1)NC1CCCCC1,-1.0,-5.2,-8.8,16.2,-23.0,21.0*,27.8*,29.0*,
CC1CCC2(CCC(=O)N2CCCO)CC1 (stereo not drawn),/,4.6,-0.9,/,/,-1.0,/,/,
CCCCS(=O)(=O)N1CCCc2nc(-c3ccc(F)cc3)ccc21,/,6.6,3.0,/,/,-0.1,/,/,
COc1ccc2c(c1)C(=O)CC(O)(C(F)F)O2 (stereo not drawn),-1.1,-0.5,4.4,11.1,-7.2,45.3*,40.0*,32.8*,
COC(=O)C1=C(C)N(C)C(=NCc2ccc(OC)cc2)NC1c1cccc(C(F)(F)F)c1 (stereo not drawn),/,0.5,-2.4,/,/,0.2,/,/,
CC(=O)N1c2cc(S(=O)(=O)Nc3c(C)n(C)n(-c4ccccc4)c3=O)c(Br)cc2CC1C (stereo not drawn),/,-5.4,-7.4,/,/,0.1,/,/,
Cc1cc(C)c2c(n1)nn1c(NCCOCCO)cc(C)nc21,-1.5,9.3,0.7,20.4,0.6,61.2*,77.9*,80.5*,
O=C(c1cccc(F)c1)n1ccc2ccc(-c3ccc4ccn(Cc5ccccc5)c4c3)cc21,/,2.6,7.5,/,/,-19.6,/,/,
Cc1cc(=O)oc2c3c(cc(OCC(=O)N[C@@H](Cc4ccccc4)C(=O)O)c12)OC(C)(C)CC3,-1.1,-0.2,3.7,-17.3,3.8,32.5*,41.3*,25.2*,K7 EDANS ctr=>69.5
CC(C)NC[C@@H](O)c1ccc(O)c(O)c1,5.3,4.4,-2.0,13.5,-3.4,32.6*,50.5*,48.8*,
COC/C=C/C1=CC2=CC(=O)C(C)(OC(=O)c3cnc4ccccc4n3)C(=O)C2=CN1CCN1CCOCC1 (stereo not drawn),-0.1,-1.1,-3.4,7.7,11.5,1.1,/,/,
CCOC(=O)C1CCN(S(=O)(=O)c2cccc(-c3cn4cccnc4n3)c2)CC1,-1.0,0.1,-1.1,-8.0,-3.6,27.2*,26.1*,-15.5,K7 EDANS ctr=>69.5
COCCNC(=O)/C(C#N)=C/c1c(N2CCN(c3ccc(OC)cc3)CC2)nc2c(C)cccn2c1=O,-0.3,0.8,2.1,-7.5,1.6,14.9*,13.7*,10.7*,K7 EDANS ctr=>69.5
CC1(C)Cc2c(c(-c3ccco3)nc3sc4c(NCCO)ncnc4c23)CO1,0.1,0.9,-0.5,-19.4,-5.9,-17.3,/,/,
COc1cc(/C=C/C(=O)Nc2ccncc2)cc(OC)c1OC,3.9,5.1,1.4,-11.2,45.7,28.5*,8.5,18.4*,
CCCN1CCN(C(=S)Nc2ccc3nc(N4CCN(CC)CC4)cc(C)c3c2)CC1,-3.5,-2.7,-1.3,6.2,1.0,19.9*,4.2,6.5*,
Cc1ccc(-n2[nH]c(C)c(C=Nc3ccc4[nH]c(=O)[nH]c4c3)c2=O)cc1C,1.4,-14.9,-4.0,9.2,3.1,179.2*,186.4*,168.8*,
SMILES,CRFBP-R2 agonist,DDE Tn6 FP inh,Tn7 DDE FP,CendR NRP1 mod,CRFR2-BP antag,proKLK7 act,proKLK7 act conf,EDANS interfere,others
COc1ccccc1N1C(=O)c2ccccc2NC1c1ccc(O)cc1 (stereo not drawn),-2.0,-1.9,-8.9,3.3,-1.5,23.3*,19.8*,25.8*,
Cc1ccc(-n2nc3ccc(N)cc3n2)c(C)c1,0.4,-1.0,-3.4,5.9,-0.7,40.1*,76.6*,76.3*,
COC(=O)C1=CN(CC2CCCO2)C=C(C(=O)OC)C1c1ccsc1 (stereo not drawn),-1.6,2.1,2.8,-0.9,-3.2,27.4*,33.7*,18.3*,K7 EDANS ctr=>69.5
COC(=O)C(C)Oc1ccc2cc(-c3ccccc3)c(=O)oc2c1 (stereo not drawn),-0.7,0.0,-5.8,18.2,-12.9,16.1*,64.5*,44.4*,K7 EDANS ctr=>69.5
COc1ccc(/C=C2\CC3(OC(=O)c4cccc(F)c4)CCCN2C3)cc1 (stereo not drawn),/,-0.6,-0.7,/,/,0.4,/,/,
Cc1cc(NC(=O)CN(C)CC(=O)Nc2ccc(F)c(F)c2F)no1,-1.0,7.3,-5.3,2.3,-2.5,0.6,/,/,
N#CCC[C@@H]1CC[C@]2(CCCN(S(=O)(=O)c3ccccc3)C2)O1,/,-2.4,-4.0,/,/,-0.4,/,/,
Nc1ccc2nc(N)sc2c1,0.0,4.5,-1.4,17.7,2.6,-0.5,/,/,
CN(C)[C@H]1CCN(c2cccc3c2S(=O)(=O)N2CC[C@@H](C2)O3)C1,/,3.9,-12.6,/,/,-0.9,/,/,
COCCCN1C(=O)[C@H](CC(=O)NCCc2ccccc2OC)[C@]2(C(=O)OC)CCCCC=C12,/,2.1,8.1,/,/,0.2,/,/,
CC(C)c1ccc(NC(=O)OC2CCC23CCC(c2ccccc2)CC3)cc1 (stereo not drawn),/,2.0,-1.7,/,/,/,/,/,
CCCCNC(=O)C1CCCN1C(=O)Nc1ccc(Cl)cc1 (stereo not drawn),/,-8.0,-3.0,/,/,0.0,/,/,
CC(C)C(NS(=O)(=O)c1ccc2c3c(cccc13)C(=O)N2)C(=O)O (stereo not drawn),-0.9,-1.5,2.0,-31.2,1.8,24.8*,23.1*,33.2*,
C[C@H]1[C@@H](NCC2CCCCC2)CC[C@@]23CCCN2C(=O)CCC[C@@H]13,/,5.9,-5.5,/,/,/,/,/,
